Assay results from different studies.
Lines come from different studies, so protocols differ.
ADRA1A: Alpha-1A adrenergic receptor (ADRA1A, Homo sapiens, UniProt P35348)
rep main protease: Replicase polyprotein 1ab, main protease (rep, Severe acute respiratory syndrome coronavirus 2, UniProt P0DTD1)
HRH2: Histamine H2 receptor (HRH2, Homo sapiens, UniProt P25021)
MAL12: Alpha-glucosidase MAL12 (MAL12, Saccharomyces cerevisiae S288c, UniProt P53341)

COc1cc2cc3c4c(cc(OC)c(OC)c4c2cc1OC)CCN3C — inhibition (ADRA1A; ligand displacement, radioligand; 10 µM): 19%
COc1cc(O)c2c(c1)O[C@H](c1ccccc1)CC2=O — inhibition (rep main protease; enzyme activity, inhibitor; 100 µM): 7.82%
O=C(O)c1cc(O)c(O)c(O)c1 — kinact/KI (rep main protease; enzyme activity, inhibitor): 205 M⁻¹ s⁻¹
CC(C)CC(=O)OC[C@H]1O[C@@](C#N)(c2ccc3c(N)ncnn23)[C@H](O)[C@@H]1O — inhibition (HRH2; cell-free assay; 20 µM): 3%
O=c1c(O)c(-c2cc(O)c(O)c(O)c2)oc2cc(O)cc(O)c12 — inhibition (rep main protease; enzyme activity, inhibitor; 100 µM): 100%
COc1cc2c(cc1OC)-c1c(OC)c(OC)cc3c1[C@H](C2)N(C)CC3 — inhibition (ADRA1A; ligand displacement, radioligand; 10 µM): 82%
CN1C(=S)N(c2ccccc2)C(=O)/C1=C1/C(=O)N(C)c2ccc(Cl)cc21 — inhibition (MAL12; enzyme activity, inhibitor, absorbance; 25 µM): 11.9%
CN1CCC[C@H]1c1cccnc1 — inhibition (HRH2; ligand displacement; 50 µM): 3.47%
[2H]c1c([2H])c([C@]2([2H])CCCN2C(=O)C(C)(C)Oc2ccc3cn[nH]c3c2)c([2H])c([2H])c1C([2H])([2H])[2H] — remaining binding (Focal adhesion kinase 1 (PTK2, Homo sapiens, UniProt Q05397); binding, competition with immobilised ligand; 1 µM): 75%
CN1C(=O)/C(=N\Nc2ncc(-c3cc4ccccc4oc3=O)s2)c2cc(Cl)ccc21 — inhibition (MAL12; enzyme activity, inhibitor, absorbance; 25 µM): 17.4%
O=C(O[C@@H]1Cc2c(O)cc(O)cc2O[C@@H]1c1ccc(O)c(O)c1)c1cc(O)c(O)c(O)c1 — kinact (rep main protease; enzyme activity, inhibitor): 1.83e-05 s⁻¹
COc1cc(O)c2c(=O)cc(-c3ccccc3)oc2c1 — inhibition (rep main protease; enzyme activity, inhibitor; 10 µM): 2.12%
CCOC(=O)Cc1c2c3c(cc(OC)c(OC)c3c3cc(OC)c(OC)cc13)CCN2C — inhibition (ADRA1A; ligand displacement, radioligand; 10 µM): 13%
O=c1c(O)c(-c2ccc(O)cc2)oc2c(O)c(O)cc(O)c12 — kinact/KI (rep main protease; enzyme activity, inhibitor): 20.3 M⁻¹ s⁻¹
COc1ccc(-c2cc(=O)c3c(O)cc(OC)cc3o2)cc1 — inhibition (rep main protease; enzyme activity, inhibitor; 100 µM): 10.6%
CCc1ccc(N2C(=O)/C(=C3/C(=O)N(C)c4ccc(Cl)cc43)NC2=S)cc1 — inhibition (MAL12; enzyme activity, inhibitor, absorbance; 25 µM): 14.6%
c1cncc([C@@H]2CCCN2)c1 — inhibition (HRH2; ligand displacement; 50 µM): -6.37%
